This is an account of results in ChEMBL document CHEMBL1143141, “Regioselective synthesis and antitumor screening of some novel N-phenylpyrazole derivatives” (Bioorg Med Chem, 2008).

Test [1] deals with Ehrlich. The test can be described thus: Antitumor activity against mouse Ehrlich ascites carcinoma cells. Format: functional, cell-based. Summed up:
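Ehrlich ascites carcinoma cell suspension was exposed to test compound at three levels (25, 50, 100) for 2 h. Nonviable cells were counted by trypan blue exclusion, using a 1:10 water dilution of a 1 g/100 ml dye stock. The IC50 was calculated against a saline control group. Doxorubicin served as positive control.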

The test system of test [2] is Ehrlich. The test can be described thus: Antitumor activity against mouse Ehrlich ascites carcinoma cells at 50 ug/ml relative to doxorubicin after 2 hrs. Format: functional. Summed up: (§1)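 Ehrlich ascites carcinoma cell suspension was exposed to compound for 2 h. Percent nonviable cells was scored by trypan blue dye exclusion. Potency was calculated from the percentage change relative to doxorubicin, which served as reference. Data are means with SE. Treated and control tubes were compared by one-way ANOVA with Duncan's multiple range test.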

The subject of test [3] is Ehrlich. Nature of the test: Antitumor activity against mouse Ehrlich ascites carcinoma cells at 100 ug/ml relative to doxorubicin after 2 hrs. In kind it is functional. Summed up: as §1
Test [4] has as its system Ehrlich. Nature of the test: Antitumor activity against mouse Ehrlich ascites carcinoma cells at 25 ug/ml relative to doxorubicin after 2 hrs. Format: functional. An outline of the steps:
as §1

Values after ≈ are worked out from the molar mass of the structure shown.

As for `CC(=O)c1nn(-c2cccc(C)c2)cc1C(=O)c1c(C(=O)Nc2ccccc2)nn(-c2ccccc2)c1C`, half-maximal inhibition with Ehrlich [1] (IC50) required 100 µg/mL (≈ 199 µM). Further, the Activity in the test on Ehrlich [2] came out at 10%; in the test with Ehrlich [3], 20%; with Ehrlich [4], 0%.

With `CC(=O)c1c(C(=O)Nc2ccccc2)nn(-c2ccccc2)c1C`, the Activity in the test on Ehrlich [2], in the test on Ehrlich [3] and with Ehrlich [4] was 0% throughout.

Turning to `Cc1c(C(=O)c2cn(-c3ccccc3)nc2-c2ccccc2)c(C(=O)Nc2ccccc2)nn1-c1ccccc1`, the Activity in the test on Ehrlich [2], in the test with Ehrlich [3] and with Ehrlich [4] was 0% throughout.

In the test on Ehrlich [1], `COc1cccc2c1C(=O)c1c(O)c3c(c(O)c1C2=O)C[C@@](O)(C(=O)CO)C[C@@H]3O[C@H]1C[C@H](N)[C@H](O)[C@H](C)O1` [DOXORUBICIN] came in with an IC50 of 35 µg/mL (≈ 64.4 µM). The Activity in the test on Ehrlich [2] amounted to 55%; with Ehrlich [3] it was 100%; in the test on Ehrlich [4], 20%.

In turn, `Cc1c(C(=O)c2cn(-c3ccccc3)nc2C(=O)Nc2ccccc2)c(C(=O)Nc2ccccc2)nn1-c1ccccc1` yielded an IC50 in the test on Ehrlich [1] of 70 µg/mL (≈ 124 µM). Also, the values for the Activity in the test on Ehrlich [2], with Ehrlich [3] and with Ehrlich [4] were 20%, 35% and 5%, respectively.

On to `Cc1c(C(=O)/C=C/N(C)C)c(C(=O)Nc2ccccc2)nn1-c1ccccc1`, for which the IC50 in the test on Ehrlich [1] was more than 100 µg/mL. In addition, the Activity with Ehrlich [2] was 5%; in the test with Ehrlich [3], 10%; in the test with Ehrlich [4] it was 0%.

`CC(=O)c1nn(-c2ccc(Br)cc2)cc1C(=O)c1c(C(=O)Nc2ccccc2)nn(-c2ccccc2)c1C` returned a half-inhibitory concentration (IC50) in the test with Ehrlich [1] of more than 100 µg/mL. For the same molecule, the Activity came out at 15% with Ehrlich [2], 25% with Ehrlich [3] and 0% in the test with Ehrlich [4].

In turn, `CCOC(=O)c1nn(-c2ccccc2)cc1C(=O)c1c(C(=O)Nc2ccccc2)nn(-c2ccccc2)c1C` returned an IC50 with Ehrlich [1] of more than 100 µg/mL. Further, the Activity is 0% in the test on Ehrlich [2], 10% with Ehrlich [3] and 0% in the test with Ehrlich [4].

In the case of `CCOC(=O)c1nn(-c2ccc([N+](=O)[O-])cc2)cc1C(=O)c1c(C(=O)Nc2ccccc2)nn(-c2ccccc2)c1C`, the Activity in the test on Ehrlich [2], in the test on Ehrlich [3] and with Ehrlich [4] was 0% each time.

`CC(=O)c1nn(-c2ccc(C)cc2)cc1C(=O)c1c(C(=O)Nc2ccccc2)nn(-c2ccccc2)c1C` displayed an IC50 in the test on Ehrlich [1] of more than 100 µg/mL. Also, the values for the Activity in the test on Ehrlich [2], with Ehrlich [3] and in the test on Ehrlich [4] were 5%, 10% and 0%, respectively.

As for `CC(=O)c1nn(-c2ccccc2)cc1C(=O)c1c(C(=O)Nc2ccccc2)nn(-c2ccccc2)c1C`, in the test with Ehrlich [1], the concentration for half-maximal inhibition (IC50) was more than 100 µg/mL. Also, the results for the Activity in the test with Ehrlich [2], in the test on Ehrlich [3] and in the test on Ehrlich [4] were 5%, 20% and 0%, respectively.

Take `CCOC(=O)c1nn(-c2ccc(Br)cc2)cc1C(=O)c1c(C(=O)Nc2ccccc2)nn(-c2ccccc2)c1C`: the IC50 in the test on Ehrlich [1] is more than 100 µg/mL. For the same molecule, the figures for the Activity with Ehrlich [2], in the test on Ehrlich [3] and in the test on Ehrlich [4] were 10%, 20% and 0%, respectively.

Usually IC50 stands for the point on the concentration scale where inhibition reaches its midpoint. The low end stands for inhibition by little substance, the high end for a need for much substance.
